Among the data in ChEMBL document CHEMBL1131459, “2-Substituted (2SR)-2-amino-2-((1SR,2SR)-2-carboxycycloprop-1-yl)glycines as potent and selective antagonists of group II metabotropic glutamate receptors. 1. Effects of alkyl, arylalkyl, and diarylalkyl substitution” (J Med Chem, 1998) are IC50 values, retold here.

What is called pIC50 is the negative decadic logarithm of the IC50, by convention in mol/L.

Test [1] is described as follows: Inhibitory activity for Group II Metabotropic glutamate receptor in rat forebrain membranes by using [3H]glutamate radioligand. In kind it is cell membranes, Membrane. Summed up: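 Displacement of [³H]glutamic acid binding in rat forebrain membranes, an assay described as selective for group II mGluRs. Each compound was tested as a mixture of four isomers (two racemic diastereomers). Some values are the average of two determinations and some of three.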

Test [2] addresses T1, Metabotropic glutamate receptor 3 (Homo sapiens, UniProt Q14832). Kind of test: Compound was tested its ability to block 1S,3R-ACPD-induced inhibition of forskolin stimulated cyclic-AMP in non-neuronal cell line expressing human Metabotropic glutamate receptor 3; Agonist. Format: functional.
The target in test [3] is T2, Metabotropic glutamate receptor 2 (Homo sapiens, UniProt Q14416). Kind of test: Compound was tested its ability to block 1S,3R-ACPD-induced inhibition of forskolin stimulated cyclic-AMP in non-neuronal cell line expressing human Metabotropic glutamate receptor 2; Agonist. Format: functional.
T2 sequence (Q14416 whole entry): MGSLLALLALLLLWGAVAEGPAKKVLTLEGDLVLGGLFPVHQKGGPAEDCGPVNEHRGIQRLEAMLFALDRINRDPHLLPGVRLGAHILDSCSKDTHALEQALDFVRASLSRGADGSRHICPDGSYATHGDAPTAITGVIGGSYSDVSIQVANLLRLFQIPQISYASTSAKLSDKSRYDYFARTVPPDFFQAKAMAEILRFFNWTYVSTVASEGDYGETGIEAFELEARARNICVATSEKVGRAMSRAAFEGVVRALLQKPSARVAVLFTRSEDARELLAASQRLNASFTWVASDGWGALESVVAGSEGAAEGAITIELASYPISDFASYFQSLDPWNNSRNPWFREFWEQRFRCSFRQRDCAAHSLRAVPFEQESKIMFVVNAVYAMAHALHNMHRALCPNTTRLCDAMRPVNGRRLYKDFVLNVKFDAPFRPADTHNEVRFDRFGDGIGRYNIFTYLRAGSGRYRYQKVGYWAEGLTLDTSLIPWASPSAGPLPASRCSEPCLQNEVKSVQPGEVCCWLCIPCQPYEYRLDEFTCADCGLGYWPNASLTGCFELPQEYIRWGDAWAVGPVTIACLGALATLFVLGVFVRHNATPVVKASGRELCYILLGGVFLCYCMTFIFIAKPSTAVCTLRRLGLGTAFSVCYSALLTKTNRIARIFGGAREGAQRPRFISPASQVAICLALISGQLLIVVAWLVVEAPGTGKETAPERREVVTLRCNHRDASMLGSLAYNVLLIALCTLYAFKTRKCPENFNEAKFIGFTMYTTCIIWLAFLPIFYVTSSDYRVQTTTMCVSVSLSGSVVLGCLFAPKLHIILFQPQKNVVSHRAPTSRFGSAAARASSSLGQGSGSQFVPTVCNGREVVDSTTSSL
For test [4], the target named is T2, Metabotropic glutamate receptor 2. Description: Ability to block 1S,3R-ACPD-induced inhibition of forskolin stimulated cyclic-AMP in non-neuronal cell line expressing human Metabotropic glutamate receptor 2. Format: functional.
Test [5] addresses T1, Metabotropic glutamate receptor 3. Kind of test: Ability to block 1S,3R-ACPD-induced inhibition of forskolin stimulated cyclic-AMP in non-neuronal cell line expressing human Metabotropic glutamate receptor 3. In kind it is functional.

SMILES strings stand for the structures. pIC50: −log10 of the molar value.

T1 sequence (Q14832 whole entry): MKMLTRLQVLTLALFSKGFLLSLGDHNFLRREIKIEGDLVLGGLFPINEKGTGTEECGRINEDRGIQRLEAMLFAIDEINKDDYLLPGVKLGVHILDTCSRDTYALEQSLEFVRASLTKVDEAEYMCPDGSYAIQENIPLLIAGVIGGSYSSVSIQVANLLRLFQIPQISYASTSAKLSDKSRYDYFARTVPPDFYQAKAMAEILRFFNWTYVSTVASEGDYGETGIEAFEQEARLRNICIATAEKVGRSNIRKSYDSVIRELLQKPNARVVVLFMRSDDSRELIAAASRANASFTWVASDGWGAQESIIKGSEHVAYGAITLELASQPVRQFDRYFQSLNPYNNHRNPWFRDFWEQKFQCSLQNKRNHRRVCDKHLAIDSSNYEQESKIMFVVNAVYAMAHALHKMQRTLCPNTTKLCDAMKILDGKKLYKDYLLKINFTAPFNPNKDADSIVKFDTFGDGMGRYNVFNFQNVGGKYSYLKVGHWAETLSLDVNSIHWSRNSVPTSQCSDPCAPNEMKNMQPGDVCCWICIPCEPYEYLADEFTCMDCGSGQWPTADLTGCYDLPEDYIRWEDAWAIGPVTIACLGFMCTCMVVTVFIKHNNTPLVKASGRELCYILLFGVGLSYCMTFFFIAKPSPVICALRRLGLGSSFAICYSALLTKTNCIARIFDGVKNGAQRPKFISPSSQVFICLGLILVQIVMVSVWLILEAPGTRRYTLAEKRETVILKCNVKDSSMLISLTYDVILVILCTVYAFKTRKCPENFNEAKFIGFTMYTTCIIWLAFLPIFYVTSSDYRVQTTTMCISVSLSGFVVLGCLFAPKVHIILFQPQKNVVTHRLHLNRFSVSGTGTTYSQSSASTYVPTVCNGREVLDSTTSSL

For `CCC[C@](N)(C(=O)O)C1C[C@@H]1C(=O)O` (some centres not stated), in test [1], the pIC50 is 5.68.

For the molecule `N[C@@](CC1CCCc2ccccc21)(C(=O)O)C1C[C@@H]1C(=O)O` (some centres not stated), the pIC50 in test [1] was 6.64. In turn, `N[C@@](CC1CCCC1)(C(=O)O)C1C[C@@H]1C(=O)O` (some centres not stated) showed a pIC50 in test [1] of 5.85. With `CCCCCCCC[C@](N)(C(=O)O)C1C[C@@H]1C(=O)O` (some centres not stated), in test [1], the negative logarithm of the IC50 (pIC50) is 5.77. The same measure, in the same setting: the same measure for `CCCC[C@](N)(C(=O)O)C1C[C@@H]1C(=O)O` (some centres not stated): 5.85; for `CCCCC[C@](N)(C(=O)O)C1C[C@@H]1C(=O)O` (some centres not stated): 5.74; for `CC(C)[C@](N)(C(=O)O)C1C[C@@H]1C(=O)O` (some centres not stated): under 5.00. On the same count and under the same terms, as for `N[C@@](CCC1CCCCC1)(C(=O)O)C1C[C@@H]1C(=O)O` (some centres not stated), the figure is 6.42.

On to `CC(C)CC[C@](N)(C(=O)O)C1C[C@@H]1C(=O)O` (some centres not stated), for which, in test [1], the negative logarithm of the IC50 (pIC50) was 5.96. Turning to `CC(C)CCC[C@](N)(C(=O)O)C1C[C@@H]1C(=O)O` (some centres not stated), the negative logarithm of the IC50 (pIC50) in test [1] was 6.07. Regarding `N[C@@H](C(=O)O)C1C[C@@H]1C(=O)O` (some centres not stated), the IC50 entry in test [2] and in test [3] was “Agonist” each time. The molecule also had a pIC50 in test [1] of 6.33.

`N[C@@](CCc1ccc2ccccc2c1)(C(=O)O)C1C[C@@H]1C(=O)O` (some centres not stated) gave a negative logarithm of the IC50 (pIC50) in test [1] of 5.55. Same read-out and setting: the same measure for `N[C@@](CC1CCOc2ccccc21)(C(=O)O)C1C[C@@H]1C(=O)O` (some centres not stated): 6.20; for `N[C@@](CC1c2ccccc2Oc2ccccc21)(C(=O)O)[C@H]1C[C@@H]1C(=O)O`: 8.00. As for `NC(CC1CCCCC1)(C(=O)O)[C@H]1C[C@@H]1C(=O)O` (some centres not stated), the results for the negative-log IC50 (pIC50) in test [1], in test [4] and in test [5] were 6.64, 5.96 and 5.85, respectively. The matching figures for `CCC(N)(C(=O)O)[C@H]1C[C@@H]1C(=O)O` (some centres not stated): 5.66, 5.19 and 5.60. For `Cn1cc(CCC(N)(C(=O)O)[C@H]2C[C@@H]2C(=O)O)c2ccccc21` (some centres not stated), in that order: 6.55, 5.85 and 5.92.

`NC(CCc1ccsc1)(C(=O)O)[C@H]1C[C@@H]1C(=O)O` (some centres not stated): the pIC50 in test [1] is 6.68; in test [4], 6.00; in test [5], 6.24. For `NC(CCc1ccccc1)(C(=O)O)[C@H]1C[C@@H]1C(=O)O` (some centres not stated), in that order: 6.49, 6.07 and 6.19. On to `NC(CCc1cccc2ccccc12)(C(=O)O)[C@H]1C[C@@H]1C(=O)O` (some centres not stated), for which the results for the negative logarithm of the IC50 (pIC50) in test [4] and in test [5] were 6.62 and 6.33, respectively.

As for `NC(CCCc1ccccc1)(C(=O)O)[C@H]1C[C@@H]1C(=O)O` (some centres not stated), the pIC50 in test [1] is 6.20; in test [4], 6.00; in test [5], 6.26. For `NC(CCCCc1ccccc1)(C(=O)O)[C@H]1C[C@@H]1C(=O)O` (some centres not stated), in that order: 5.64, 6.35 and 5.55. Take `NC(CCC12CC3CC(CC(C3)C1)C2)(C(=O)O)[C@H]1C[C@@H]1C(=O)O` (some centres not stated): the pIC50 was 6.70 in test [1], 6.62 in test [4] and 6.12 in test [5]. For `N[C@@](CC(c1ccccc1)c1ccccc1)(C(=O)O)[C@H]1C[C@@H]1C(=O)O`, in that order: 6.62, 5.36 and 6.55. In test [1], `N[C@@](CC(Cc1ccccc1)Cc1ccccc1)(C(=O)O)C1C[C@@H]1C(=O)O` (some centres not stated) showed a negative-log IC50 (pIC50) of under 5.00. The molecule `C[C@](N)(C(=O)O)C1C[C@@H]1C(=O)O` (some centres not stated) gave a pIC50 in test [1] of 5.21. Same read-out and setting: the same measure for `N[C@@](CCC1CCNCC1)(C(=O)O)C1C[C@@H]1C(=O)O` (some centres not stated): under 5.00; for `N[C@@](COc1ccccc1)(C(=O)O)C1C[C@@H]1C(=O)O` (some centres not stated): 4.95. For `N[C@@](Cc1ccccc1)(C(=O)O)C1C[C@@H]1C(=O)O` (some centres not stated), the pIC50 in test [1], in test [4] and in test [5] was under 5.00 in each case. `CC(C[C@](N)(C(=O)O)C1C[C@@H]1C(=O)O)c1ccccc1` (some centres not stated): the pIC50 in test [1] was 6.70. On to `CC(C)C[C@](N)(C(=O)O)C1C[C@@H]1C(=O)O` (some centres not stated), for which the negative-log IC50 (pIC50) in test [1] is 6.15; in test [4] it was 5.80; in test [5], 5.74. With `N[C@@](CC1CCC1)(C(=O)O)C1C[C@@H]1C(=O)O` (some centres not stated), the pIC50 is 4.53 in test [1], under 5.00 in test [4] and under 5.00 in test [5]. Molecule `N[C@@](CCC1C2CC3CC(C2)CC1C3)(C(=O)O)C1C[C@@H]1C(=O)O` (some centres not stated) had a pIC50 in test [1] of 6.26.

As to `N[C@@](CCCC(c1ccccc1)c1ccccc1)(C(=O)O)C1C[C@@H]1C(=O)O` (some centres not stated), in test [1], the negative-log IC50 (pIC50) was 5.15. The same measure, in the same setting: the same measure for `N[C@@](CC1c2ccccc2Sc2ccccc21)(C(=O)O)C1C[C@@H]1C(=O)O` (some centres not stated): 7.72. Consider `N[C@@](CCC(c1ccccc1)c1ccccc1)(C(=O)O)C1C[C@@H]1C(=O)O` (some centres not stated), for which the pIC50 in test [1] was 5.15; in test [4], under 5.00; in test [5] it was under 5.00. Molecule `N[C@@](CCc1cccs1)(C(=O)O)C1C[C@@H]1C(=O)O` (some centres not stated) showed a negative logarithm of the IC50 (pIC50) in test [1] of 6.24. On the same count and under the same terms, the same measure for `N[C@](C(=O)O)(C1Cc2ccccc2C1)C1C[C@@H]1C(=O)O` (some centres not stated): under 5.00.
